# Measurements: ChEMBL document CHEMBL1833898, “Dual pro-drugs of 2'-C-methyl guanosine monophosphate as potent and selective inhibitors of hepatitis C virus” (Bioorg Med Chem Lett, 2011)
# The source made the active and inactive calls. No cut-off for these calls is given here.
# Key:
# [1] = Cytotoxicity against human HuH7 cells; format: cell-based, Huh-7
# [2] = Prodrug conversion of the compound after 24 hrs using UV spectroscopic analysis in presence of adenosine deaminase; format: ADME
# Procedure, shortened: (§1)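 Nucleoside at 44 μM (1 ml, phosphate buffer pH 7.4) with 30 μL adenosine deaminase solution. UV spectra taken at 1 min intervals for 30 min. Conversion judged by the spectrum matching 2'-C-methylguanosine. Reaction followed up to 24 h.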
# [3] = tested on: Hepatitis C virus; test: Antiviral activity against Hepatitis C virus subtype 1b replicon in human HuH7 cells after 48 hrs by subgenomic replicon assay; format: functional, organism-based, Hepacivirus hominis; conditions: genotype 1b, Huh-7, 48 h
# [4] = tested on: Hepatitis C virus; test: Antiviral activity against Hepatitis C virus subtype 1b replicon in by replicon assay in presence of adenosine deaminase inhibitor pentostatin; format: functional, organism-based; conditions: Hepacivirus hominis; genotype 1b
# Procedure, shortened: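 Genotype 1b replicon in HUH7 cells, 48 h compound exposure, run with and without the adenosine/adenylate deaminase inhibitor pentostatin.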
# [5] = Prodrug conversion of the compound using UV spectroscopic analysis in presence of adenosine deaminase; format: ADME; procedure, shortened: as §1
# [6] = tested on: Huh-7; test: Prodrug stability in human HuH7 cell lysates assessed as monophosphate formation at pH 7.6 after every 1 hr for 11 hrs by NMR assay; format: ADME, cell-based, Lysate; conditions: huh-7, pH 7.6, 11 h
# Procedure, shortened: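 HuH7 cell lysate (10^7 cells) in acetone-d6 and Trizma buffer pH 7.6 at 37 °C. 31P NMR taken every 1 h for 11 h. Monophosphate identified by a signal at the shift of an authentic monophosphate.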
# [7] = Stability of the compound assessed as half life by NMR analysis in presence of carboxypeptidase Y; format: ADME
# Procedure, shortened: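 Incubation with carboxypeptidase Y in acetone-d6 and Trizma buffer pH 7.6. 31P NMR spectra taken every 7 min over 14 h to follow loss of starting material and intermediate formation.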
SMILES,Drug metabolism [2],EC50 [3] [µM],Drug metabolism [5],CC50 [1] [µM],Activity [4],EC90 [3] [µM],Drug metabolism [6],half-life [7] [h]
CSc1nc(N)nc2c1ncn2[C@@H]1O[C@H](COP(=O)(N[C@@H](C)C(=O)OCC(C)(C)C)Oc2cccc3ccccc23)[C@@H](O)[C@@]1(C)O (stereo not given in full),,0.037,,41,inactive,0.16,,
CCOc1nc(N)nc2c1ncn2[C@@H]1O[C@H](COP(=O)(N[C@H](C(=O)OCC(C)(C)C)C(C)C)Oc2cccc3ccccc23)[C@@H](O)[C@@]1(C)O (stereo not given in full),,0.17,,24,inactive,,,
C[C@H](NP(=O)(OC[C@H]1O[C@@H](n2cnc3c(NCCc4ccccc4)nc(N)nc32)[C@](C)(O)[C@@H]1O)Oc1cccc2ccccc12)C(=O)OCC(C)(C)C (stereo not given in full),,0.27,,42,inactive,1.3,,
CCOc1nc(N)nc2c1ncn2[C@@H]1O[C@H](COP(=O)(N[C@@H](C)C(=O)OCc2ccc(F)cc2F)Oc2cccc3ccccc23)[C@@H](O)[C@@]1(C)O (stereo not given in full),,0.034,,17,inactive,,,
CNc1nc(N)nc2c1ncn2[C@@H]1O[C@H](COP(=O)(N[C@@H](C)C(=O)OCC(C)(C)C)Oc2cccc3ccccc23)[C@@H](O)[C@@]1(C)O (stereo not given in full),,0.035,,38,inactive,0.103,,
CCOc1nc(N)nc2c1ncn2[C@@H]1O[C@H](COP(=O)(N[C@@H](C)C(=O)O[C@@H](C)c2ccccc2)Oc2cccc3ccccc23)[C@@H](O)[C@@]1(C)O (stereo not given in full),,0.085,,12,inactive,,Active,
CCOc1nc(N)nc2c1ncn2[C@@H]1O[C@H](COP(=O)(N[C@@H](C)C(=O)OC(C)C)Oc2cccc3ccccc23)[C@@H](O)[C@@]1(C)O (stereo not given in full),,0.14,,40,inactive,,,4
CCOc1nc(N)nc2c1ncn2[C@@H]1O[C@H](COP(=O)(N[C@@H](C)C(=O)OCC(C)(C)C)Oc2cccc3ccccc23)[C@@H](O)[C@@]1(C)O (stereo not given in full),,0.008,,10,inactive,0.032,,
CCOc1nc(N)nc2c1ncn2[C@@H]1O[C@H](COP(=O)(N[C@@H](C)C(=O)OCc2ccccc2)Oc2cccc3ccccc23)[C@@H](O)[C@@]1(C)O (stereo not given in full),,0.04,,11,inactive,,,
COc1nc(N)nc2c1ncn2[C@@H]1O[C@H](COP(=O)(N[C@@H](C)C(=O)OCC(C)(C)C)Oc2cccc3ccccc23)[C@@H](O)[C@@]1(C)O (stereo not given in full) [BMS-986094],,,,,inactive,0.038,,
C[C@H](NP(=O)(OC[C@H]1O[C@@H](n2cnc3c(NCc4ccccc4)nc(N)nc32)[C@](C)(O)[C@@H]1O)Oc1cccc2ccccc12)C(=O)OCC(C)(C)C (stereo not given in full),,0.79,,15,inactive,2.7,,

# The next lines start with results.
Drug metabolism [2],EC50 [3] [µM],Drug metabolism [5],SMILES,CC50 [1] [µM],Activity [4],EC90 [3] [µM],Drug metabolism [6],half-life [7] [h]
Not Active,11,,CSc1nc(N)nc2c1ncn2[C@@H]1O[C@H](CO)[C@@H](O)[C@@]1(C)O,> 100,,,,
,12,,COCCCOc1nc(N)nc2c1ncn2[C@@H]1O[C@H](CO)[C@@H](O)[C@@]1(C)O,> 100,,,,
Not Active,13,,CNc1nc(N)nc2c1ncn2[C@@H]1O[C@H](CO)[C@@H](O)[C@@]1(C)O,> 100,,,,
,8.8,Active,CCOc1nc(N)nc2c1ncn2[C@@H]1O[C@H](CO)[C@@H](O)[C@@]1(C)O,> 100,,,,
,0.012,,C[C@H](NP(=O)(OC[C@H]1O[C@@H](n2cnc3c(Cl)nc(N)nc32)[C@](C)(O)[C@@H]1O)Oc1cccc2ccccc12)C(=O)OCC(C)(C)C (stereo not given in full),16,inactive,0.028,,
,0.043,,COCCCOc1nc(N)nc2c1ncn2[C@@H]1O[C@H](COP(=O)(N[C@@H](C)C(=O)OCC(C)(C)C)Oc2cccc3ccccc23)[C@@H](O)[C@@]1(C)O (stereo not given in full),31,inactive,0.12,,
,8.5,,C[C@@]1(O)[C@H](O)[C@@H](CO)O[C@H]1n1cnc2c(Cl)nc(N)nc21,> 100,,,,
,24,,C[C@@]1(O)[C@H](O)[C@@H](CO)O[C@H]1n1cnc2c(NCCc3ccccc3)nc(N)nc21,> 100,,,,
,0.08,,CCOc1nc(N)nc2c1ncn2[C@@H]1O[C@H](COP(=O)(N[C@@H](C)C(=O)OC2CCCCO2)Oc2cccc3ccccc23)[C@@H](O)[C@@]1(C)O (stereo not given in full),47,inactive,,,
,0.023,,CC(C)Oc1nc(N)nc2c1ncn2[C@@H]1O[C@H](COP(=O)(N[C@@H](C)C(=O)OCC(C)(C)C)Oc2cccc3ccccc23)[C@@H](O)[C@@]1(C)O (stereo not given in full),11,inactive,0.065,,
,,Active,C[C@@]1(O)[C@H](O)[C@@H](CO)O[C@H]1N1C=NC2C(=O)NC(N)=NC21 (stereo not given in full),,,,,
,30,,C[C@@]1(O)[C@H](O)[C@@H](CO)O[C@H]1n1cnc2c(NCc3ccccc3)nc(N)nc21,,,,,
,4.6,,COc1nc(N)nc2c1ncn2[C@@H]1O[C@H](CO)[C@@H](O)[C@@]1(C)O [BETA-2'-C-METHYL-6-O-METHYL GUANOSINE],> 100,,,,
,9.3,,CC(C)Oc1nc(N)nc2c1ncn2[C@@H]1O[C@H](CO)[C@@H](O)[C@@]1(C)O,> 100,,,,
